Source: ChEMBL document CHEMBL2401719, “The development of a new class of inhibitors for betaine-homocysteine S-methyltransferase” (Eur J Med Chem, 2013)

Key:
[1] = target: T1, Betaine--homocysteine S-methyltransferase 1 (Homo sapiens) (UniProt Q93088); assay: Inhibition of human recombinant BHMT using N-methyl-[14C]-betaine/D,L-homocysteine as substrate at 20 uM after 30 mins by scintiillation counting analysis
T1 sequence (whole entry): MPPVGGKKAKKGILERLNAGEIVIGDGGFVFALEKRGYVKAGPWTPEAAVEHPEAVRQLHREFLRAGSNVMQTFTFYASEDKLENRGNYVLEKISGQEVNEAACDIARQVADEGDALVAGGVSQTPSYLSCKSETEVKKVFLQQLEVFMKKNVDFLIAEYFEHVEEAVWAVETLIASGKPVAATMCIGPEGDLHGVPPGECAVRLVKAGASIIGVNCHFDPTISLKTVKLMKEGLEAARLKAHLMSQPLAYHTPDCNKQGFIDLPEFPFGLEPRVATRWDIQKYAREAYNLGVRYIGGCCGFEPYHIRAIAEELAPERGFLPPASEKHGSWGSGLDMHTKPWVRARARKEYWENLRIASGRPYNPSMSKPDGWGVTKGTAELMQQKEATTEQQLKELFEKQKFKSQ
Procedure, shortened: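 Human recombinant BHMT assayed in pH 7.5 buffer with 0.25 mM betaine and 0.1 mM D,L-homocysteine, compound at a single fixed concentration. Percent inhibition is the average of triplicates, with data reproducible within ±15%.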

[2] = target: T2, Betaine--homocysteine S-methyltransferase 1 (Homo sapiens, UniProt Q93088); assay: Inhibition of human recombinant BHMT using N-methyl-[14C]-betaine/D,L-homocysteine as substrate after 30 mins by scintiillation counting analysis
T2 sequence (Q93088 whole entry): T1 sequence (whole entry)
Procedure, shortened: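 Human recombinant BHMT assayed in pH 7.5 buffer with 2 mM betaine and 1 mM D,L-homocysteine. Each IC50 data point was run in duplicate.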

| inhibition [1] [%] | Structure (SMILES) | IC50 [2] [µM] |
| --- | --- | --- |
| 24 | O=C(O)CCCCS[C@@H]1CN[C@H](C(=O)O)C1 |  |
| 0 | O=C(O)CCCCS[C@H]1CN[C@H](C(=O)O)C1 |  |
| 67 | CS(=O)(=O)NC(=O)C(N)CCSCCCCC(=O)O (racemic) |  |
| 17 | NC(=O)C(N)CCSCCCCC(=O)O (racemic) |  |
| 15 | NC(CCSCCCCC(=O)O)c1nc(=O)o[nH]1 (racemic) |  |
| 0 | NC(CCSCCCCC(=O)O)c1nnn[nH]1 (racemic) |  |
| 28 | NNC(=O)C(N)CCSCCCCC(=O)O (racemic) |  |

Continued, compound first:

| Structure (SMILES) | inhibition [1] [%] | IC50 [2] [µM] |
| --- | --- | --- |
| NC(CCSCCCCC(=O)O)P(=O)(O)O (racemic) | 58 | 219 |
| NC(CCSCCCCC(=O)O)[PH](=O)O (racemic) | 95 | 5 |
| CC(C)(CCSCCC(N)[PH](=O)O)CC(=O)O (racemic) | 99 | 1.1 |
| CNC(=O)C(N)CCSCCCCC(=O)O (racemic) | 8 |  |
| N#CC(N)CCSCCCCC(=O)O (racemic) | 9 |  |
| NC(CCSCCCCC(=O)O)C(=O)N1CCCCC1 (racemic) | 9 |  |
